Assay [1] can be described thus: Her2 expression decrease, cell viability multiplex – SKBR3 breast tumor cells, AlphaScreen, ATP viability, primary screen (AID 461).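 On Her2 level: lower value means less Her2 protein in the cells.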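 On viability: percent of carrier control wells set as 100% viability.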 Particulars: SKBR3 Her2 protein level, 18-24 h, measured here: SKBR3 viability, ATP luminescence, at 10 µM. (In general: Bead proximity is the source of the signal in Alpha formats.)
Assay [2] has as its target Receptor tyrosine-protein kinase erbB-2 (Homo sapiens) (UniProt P04626). Described as above. Particulars: 18-24 h, at 10 µM, stronger effect = lower value.
The nature of assay [3]: reduced viability of SK-BR-3 breast cancer cells – cell-based, 24 h, human, pilot screen (AID 572;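 active means viability at or below 10% of carrier control in both of two separate runs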;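 further: compound exposure lasted between 18 and 24 h rather than exactly 24 h; 100% = carrier-treated control wells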). Particulars: SK-BR-3 viability, CellTiter-Glo luminescence, at 10 µM, stronger effect = lower value.
Assay [4] is described as follows: HUVEC growth inhibition – cell-based, human, primary screen (AID 575;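 active means viability at or below 30% in both replicate assays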;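 further: 100% = median of untreated cell wells with 0.1% DMSO on each plate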). The conditions noted are these: HUVEC proliferation, CellTiter-Glo luminescence, 72 h; at 10 µM; stronger effect = lower value. In a few lines:
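System – primary HUVEC, no more than 12 passages · Medium – Low-serum (2% FBS) EBM, supplemented · Times – 72 h exposure, 37 °C, 5% CO2, 30 min RT equilibration · Measured by – luminescent ATP assay · Read-out – % viability relative to median vehicle-well signal on each plate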

The nature of assay [5]: H69AR cell proliferation blockers – human, duplicate replicates, primary screen (AID 580;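 active means viability at or under a set limit in both replicates, limit being median viability minus 3 SD, cut at about 48% in these data, passing the limit was not always enough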;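 further: 100% = mean luminescence of untreated wells and 0% = no signal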). The conditions noted are these: H69AR lung tumor cells viability, ATP luminescence, 72 h; at 10 µM; stronger effect = lower value.
Assay [6] can be described thus: MRP1 drug-resistance reversers in H69AR cells – cell-based, doxorubicin co-treatment, pilot screen (AID 601;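 active means viability loss from added drug above about 55%, and viability with drug at most 40%, in both replicates, limit read from the data, passing the limit was not always enough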). The conditions noted are these: CellTiter-Glo, 72 h, at 10 µM; for differential viability (reversal): stronger effect = higher value.
A short description of assay [7]: yeast transport mutant growth inhibition pilot in 384-well plates, post-Golgi transport modulator project (AID 636; in the data active means inhibition above about 31%). The conditions noted are these: absorbance 615 nm, about 18 h, stronger effect = higher value.
Assay [8] in a line: growth suppression of yeast trafficking mutant, preliminary HTS, modulators of trafficking downstream of Golgi apparatus project, 1536-format plate, OD 615 nm (AID 637; in the data active means inhibition above about 30%). Particulars: yeast transport mutant growth, absorbance 615 nm, 18 h; stronger effect = higher value.
Where [9] appears, read: H69AR cells + 2 uM doxorubicin, measured here: viability with 2 uM doxorubicin, stronger effect = lower value.
Setting [10] is: H69AR cells, compound alone cytotoxicity.

Active and inactive are the calls of the source.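 How the source made its calls, unless noted: active means Her2 level under about 52% in both replicate screens, with viability over 70% of control (limit read from the data); inconclusive means Her2 under the limit in one screen only, or viability under 70%; inactive means Her2 level above the set limit.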 Square brackets hold non-standard residues; d marks the D form. Peptide text beside a SMILES is read from it. * marks the point of attachment. ξ: configuration not given here. Cbz = O=C(OCc1ccccc1)*; ξK = NCCCCC(N)C(=O)O

Broadly, the viability is a read-out of living cells in per cent, often relative to untreated cells. For orientation: inhibition means the drop in the measured response relative to a control, in per cent.

Receptor tyrosine-protein kinase erbB-2 (Homo sapiens), sequence (P04626 whole entry, looked up): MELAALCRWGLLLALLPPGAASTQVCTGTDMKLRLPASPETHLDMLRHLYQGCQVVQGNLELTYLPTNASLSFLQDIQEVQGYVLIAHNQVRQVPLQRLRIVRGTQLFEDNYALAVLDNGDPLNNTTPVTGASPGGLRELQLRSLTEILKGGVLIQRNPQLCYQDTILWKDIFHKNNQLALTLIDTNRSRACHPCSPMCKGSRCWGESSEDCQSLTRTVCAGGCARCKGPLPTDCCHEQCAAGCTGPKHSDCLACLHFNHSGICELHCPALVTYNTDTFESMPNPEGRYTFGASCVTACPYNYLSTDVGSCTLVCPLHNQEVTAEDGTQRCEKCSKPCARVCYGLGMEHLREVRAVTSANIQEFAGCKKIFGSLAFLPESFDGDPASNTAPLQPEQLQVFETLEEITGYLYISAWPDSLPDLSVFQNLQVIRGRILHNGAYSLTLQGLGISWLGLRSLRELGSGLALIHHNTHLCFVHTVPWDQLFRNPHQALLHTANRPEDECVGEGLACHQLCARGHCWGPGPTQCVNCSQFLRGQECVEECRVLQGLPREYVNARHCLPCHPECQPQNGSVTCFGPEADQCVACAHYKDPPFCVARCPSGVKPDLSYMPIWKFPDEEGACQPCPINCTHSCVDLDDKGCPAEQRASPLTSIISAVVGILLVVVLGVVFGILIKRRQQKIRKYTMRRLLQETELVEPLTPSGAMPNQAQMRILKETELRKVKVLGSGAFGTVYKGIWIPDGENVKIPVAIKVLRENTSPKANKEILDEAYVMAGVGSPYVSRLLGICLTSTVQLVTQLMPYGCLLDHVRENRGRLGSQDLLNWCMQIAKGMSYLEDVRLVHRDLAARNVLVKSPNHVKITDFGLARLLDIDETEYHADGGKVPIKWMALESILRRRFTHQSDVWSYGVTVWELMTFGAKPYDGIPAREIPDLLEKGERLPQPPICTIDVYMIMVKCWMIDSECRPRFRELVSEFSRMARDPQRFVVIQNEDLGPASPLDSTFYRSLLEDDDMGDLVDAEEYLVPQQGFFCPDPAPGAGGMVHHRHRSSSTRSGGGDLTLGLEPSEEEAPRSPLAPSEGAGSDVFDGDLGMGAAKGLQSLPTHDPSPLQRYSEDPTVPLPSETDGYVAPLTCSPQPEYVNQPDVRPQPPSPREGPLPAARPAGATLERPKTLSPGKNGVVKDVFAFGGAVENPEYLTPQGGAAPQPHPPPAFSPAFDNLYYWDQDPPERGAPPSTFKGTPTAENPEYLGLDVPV

`COc1ccccc1N1CC(O)=C(c2nc3ccccc3c(=O)[nH]2)C1=N`: the viability was 116% in assay [1]; 116% (inactive) in assay [3]; 102% (inactive) in assay [4]; 71.7% (inactive) in assay [5]; 85.7% in assay [6] (setting [9]); 71.7% in assay [6] (setting [10]). The Her2 level in assay [2] is 72% (inactive). The differential viability (reversal) in assay [6] (H69AR cells + 2 uM doxorubicin) is -13.9% (inactive). Moreover, the inhibition in assay [7] was -4.05% (inactive); in assay [8], 1.59% (inactive).
For `O=C(CSc1nnc(Cn2cnc3ccccc32)o1)c1ccccc1`, the viability in assay [1] was 124%; in assay [3] it was 124% (inactive); in assay [4], 61.8% (inactive); in assay [5] it was 73.3% (inactive); in assay [6] (setting [9]), 83.2%; in assay [6] (setting [10]) it was 73.3%. The Her2 level in assay [2] is 86.5% (inactive). In assay [6] (H69AR cells + 2 uM doxorubicin), the differential viability (reversal) is -9.91% (inactive). In addition, the values for the inhibition in assay [7] and in assay [8] were -6.84% (inactive) and 3.49% (inactive), respectively.
For the compound `CC(=O)Nc1ccccc1-c1nc2ccc(C(=O)N3CCN(c4ccccc4)CC3)cc2[nH]c1=O`, the viability in assay [1] was 99.5%; in assay [3], 99.5% (inactive); in assay [4], 86.2% (inactive); in assay [5] it was 93.4% (inactive); in assay [6] (setting [9]) it was 95%; in assay [6] (setting [10]), 93.4%. For the same compound, the Her2 level in assay [2] was 88% (inactive). In assay [6] (H69AR cells + 2 uM doxorubicin), the differential viability (reversal) was -1.66% (inactive). Further, the inhibition in assay [7] is -1.33% (inactive); in assay [8], 1.15% (inactive).
On to `CC(C)Cn1c(CN2CCCCC2C)nc2c1c(=O)n(C)c(=O)n2C` (stereo not given), for which the viability is 88.5% in assay [1]; 88.5% (inactive) in assay [3]; 109% (inactive) in assay [4]; 94.2% (inactive) in assay [5]; 77.6% in assay [6] (setting [9]); 94.2% in assay [6] (setting [10]). Further, in assay [2], the Her2 level is 91.5% (inactive). For the same compound, in assay [6] (H69AR cells + 2 uM doxorubicin), the differential viability (reversal) is 16.7% (inactive). The inhibition in assay [7] is -5.73% (inactive); in assay [8], -3.61% (inactive).
`COc1ccccc1Cn1nnc2c(=O)[nH]c(C3CCN(C(=O)c4ccccc4Cl)CC3)nc21`: the viability in assay [1] was 93%; in assay [3], 93% (inactive); in assay [4], 102% (inactive); in assay [5] it was 82.2% (inactive); in assay [6] (setting [9]) it was 28.1%; in assay [6] (setting [10]), 82.2%. The Her2 level in assay [2] was 95.5% (inactive). Further, in assay [6] (H69AR cells + 2 uM doxorubicin), the differential viability (reversal) was 54.1% (inactive). Moreover, the inhibition in assay [7] is -3.64% (inactive); in assay [8], 0.48% (inactive).
For `CC(C)C(=O)Nc1nnc(CCc2nnc(NC(=O)C(C)C)s2)s1`, the viability was 99% in assay [1]; 99% (inactive) in assay [3]; 106% (inactive) in assay [4]; 93.6% (inactive) in assay [5]; 91.3% in assay [6] (setting [9]); 93.6% in assay [6] (setting [10]). Also, the Her2 level in assay [2] was 97% (inactive). The differential viability (reversal) in assay [6] (H69AR cells + 2 uM doxorubicin) was 2.27% (inactive). Also, the inhibition is -4.61% (inactive) in assay [7] and 0.16% (inactive) in assay [8].
As to `Cc1nn(-c2ccccc2)c(Cl)c1C(=O)NCC(=O)O`, the viability in assay [1] is 100%; in assay [3], 100% (inactive); in assay [4], 105% (inactive); in assay [5], 113% (inactive); in assay [6] (setting [9]), 111%; in assay [6] (setting [10]) it was 113%. Moreover, the Her2 level in assay [2] was 96% (inactive). The differential viability (reversal) in assay [6] (H69AR cells + 2 uM doxorubicin) is 1.59% (inactive). In addition, the values for the inhibition in assay [7] and in assay [8] were -6.45% (inactive) and 0.17% (inactive), respectively.
Consider `CC(=O)Nc1ccc(Oc2cc(C#N)c(C#N)cc2N2CCCCCC2)cc1`, for which the viability in assay [1] was 108%; in assay [3] it was 108% (inactive); in assay [4] it was 73.5% (inactive); in assay [5], 89.6% (inactive); in assay [6] (setting [9]), 67.8%; in assay [6] (setting [10]), 89.6%. The Her2 level in assay [2] is 76% (inactive). Besides, the differential viability (reversal) in assay [6] (H69AR cells + 2 uM doxorubicin) was 21.8% (inactive). The values for the inhibition in assay [7] and in assay [8] were -3.03% (inactive) and 0.95% (inactive), respectively.
Take `COC(=O)C(CCCCNC(=O)OCc1ccccc1)NC(=O)CN` (stereo not given) (H-Gly-[ξK](Cbz)-OMe): the viability in assay [1] is 109%; in assay [3], 109% (inactive); in assay [4], 96.6% (inactive); in assay [5] it was 100% (inactive); in assay [6] (setting [9]), 95.5%; in assay [6] (setting [10]) it was 100%. The Her2 level in assay [2] was 92.5% (inactive). In addition, the differential viability (reversal) in assay [6] (H69AR cells + 2 uM doxorubicin) was 4.78% (inactive). Also, the inhibition in assay [7] was -2.6% (inactive); in assay [8], -0.79% (inactive).
On to `Cc1cc2oc(=O)cc(C)c2c(=O)o1`, for which the viability in assay [1] was 101%; in assay [3] it was 101% (inactive); in assay [4], 94.8% (inactive); in assay [5], 108% (inactive); in assay [6] (setting [9]), 96.6%; in assay [6] (setting [10]) it was 108%. For the same compound, the Her2 level in assay [2] is 136% (inactive). Also, in assay [6] (H69AR cells + 2 uM doxorubicin), the differential viability (reversal) was 11.2% (inactive). For the same compound, the inhibition is 2.5% (inactive) in assay [7] and -3.83% (inactive) in assay [8].
On to `Cc1ccc(C)c(N2CCN(S(=O)(=O)c3ccc4c(c3)OCCO4)CC2)c1`, for which the viability in assay [1] is 97.5%; in assay [3] it was 97.5% (inactive); in assay [4], 99.2% (inactive); in assay [5], 106% (inactive); in assay [6] (setting [9]), 101%; in assay [6] (setting [10]) it was 106%. For the same compound, the Her2 level in assay [2] is 96.5% (inactive). In addition, the differential viability (reversal) in assay [6] (H69AR cells + 2 uM doxorubicin) was 4.96% (inactive). The inhibition in assay [7] was -4.81% (inactive); in assay [8] it was -3.97% (inactive).
`CCOC(=O)CC1=C(C(=O)OCC)C(c2ccc(C)o2)C(C#N)=C(N)O1` (stereo not given): the viability in assay [1] was 95%; in assay [3] it was 95% (inactive); in assay [4], 107% (inactive); in assay [5] it was 85.6% (inactive); in assay [6] (setting [9]), 77.3%; in assay [6] (setting [10]), 85.6%. The Her2 level in assay [2] is 104% (inactive). The differential viability (reversal) in assay [6] (H69AR cells + 2 uM doxorubicin) was 8.26% (inactive). Besides, the inhibition in assay [7] was 0.65% (inactive); in assay [8], -9.05% (inactive).
For the compound `CS(=O)(=O)c1ccc2nc(NC(=O)C3C4C=CC(C4)C3C(=O)O)sc2c1` (stereo not given), the viability in assay [1] was 96%; in assay [3], 96% (inactive); in assay [4], 101% (inactive); in assay [5], 104% (inactive); in assay [6] (setting [9]), 90.3%; in assay [6] (setting [10]) it was 104%. The Her2 level in assay [2] was 154% (inactive). Moreover, the differential viability (reversal) in assay [6] (H69AR cells + 2 uM doxorubicin) is 13.3% (inactive). The results for the inhibition in assay [7] and in assay [8] were -2.5% (inactive) and -12.8% (inactive), respectively.
Take `COCCn1c(C)cc(C(=O)COC(=O)c2n[nH]c3ccccc23)c1C`: the viability was 97.5% in assay [1]; 97.5% (inactive) in assay [3]; 92.5% (inactive) in assay [4]; 81.3% (inactive) in assay [5]; 84.1% in assay [6] (setting [9]); 81.3% in assay [6] (setting [10]). In assay [2], the Her2 level is 84% (inactive). Also, in assay [6] (H69AR cells + 2 uM doxorubicin), the differential viability (reversal) was -2.8% (inactive). Also, the figures for the inhibition in assay [7] and in assay [8] were -8.24% (inactive) and 0.98% (inactive), respectively.
For `Cc1cc(OCC(=O)Nc2ccc3oc(-c4ccncc4)nc3c2)ccc1Cl`, the viability is 92.5% in assay [1]; 92.5% (inactive) in assay [3]; 68% (inactive) in assay [4]; 60.1% (inactive) in assay [5]; 58.7% in assay [6] (setting [9]); 60.1% in assay [6] (setting [10]). The Her2 level in assay [2] is 121% (inactive). Besides, the differential viability (reversal) in assay [6] (H69AR cells + 2 uM doxorubicin) was 1.31% (inactive). Moreover, the inhibition in assay [7] is 3.95% (inactive); in assay [8], 8.85% (inactive).

For the origin of these results see PubChem BioAssay.
